Experimental data published in ChEMBL document CHEMBL1152567, “Synthesis and analgesic profile of conformationally constrained N-acylhydrazone analogues: discovery of novel N-arylideneamino quinazolin-4(3H)-one compounds derived from natural safrole” (2009).
The source made the active and inactive calls.

Legend:
Mus musculus [1] = test: Antinociceptive activity in Albino swiss mouse assessed as inhibition of formalin induced pain at 100 umol/kg, ip treated 1 hr before formalin challenge; type: functional, organism-based
Procedure, shortened: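 Albino Swiss mice of both sexes (18–25 g), fasted 8 h, dosed ip in 5% arabic gum. 60 min later, 20 µL of 2.5% formalin subplantar in one hind paw. Time spent licking or biting the paw scored at 0–5 min (neurogenic phase) and 15–30 min (inflammatory phase). Mean ± SEM, n=6–12; two-way ANOVA, Bonferroni.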

Mus musculus [2] = test: Antinociceptive activity in po treated Albino mouse assessed as inhibition of acetic acid-induced abdominal constriction treated 1 hr before acetic acid challenge; type: functional; conditions: Abdomen
Procedure, shortened: (§1)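 Albino mice of both sexes (18–23 g), dosed orally as a suspension in 5% arabic gum in saline. Acetic acid given ip 1 h later. Constrictions counted for 20 min, starting 10 min after injection. Expressed as % inhibition versus vehicle controls. Dose–response over 0.3–100 µmol/kg. Mean ± SEM of n animals; one-way ANOVA, Dunnett, P<0.01.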

Oryctolagus cuniculus = species on record: Oryctolagus cuniculus; test: Inhibition of arachidonic acid-induced rabbit platelet aggregation by turbidimetric method; type: functional
Procedure, shortened: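 Rabbits (2.5–3.0 kg) bled from the central ear artery into 3.8% trisodium citrate (9:1). PRP was spun at 1800 rpm and PPP at 3600 rpm, 10 min each at room temperature. PRP was stirred at 900 rpm at 37 °C, with compound or 0.5% DMSO vehicle added 5 min before arachidonic acid (200 µM in methods; 100 µM elsewhere). Read-out was percent of AA aggregation.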

Mus musculus [3] = test: Antinociceptive activity in Albino mouse assessed as inhibition of acetic acid-induced abdominal constriction at 100 umol/kg, po treated 1 hr before acetic acid challenge relative to control; type: functional; conditions: Abdomen; procedure, shortened: as §1
Mus musculus [4] = test: Analgesic activity in Swiss mouse assessed as response to thermal stimulation at 100 umol/kg, ip by Hot-plate test; type: functional, organism-based
Procedure, shortened: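 Swiss mice of both sexes, fasted 8 h, water ad libitum; dosed ip in 1% tween in saline. Placed on plate at 55 ± 0.1 °C; paw licking or withdrawal timed. Two control readings 30 min apart set baseline latency; cut-off three times control mean. Latency recorded every 30 min after dosing for 150 min. Mean ± SEM, n=7.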

Rattus norvegicus [5] = test: Analgesic activity in carrageenan-induced Wistar rat hyperalgesia model assessed as reduction in latency time at 100 umol/kg, ip treated 60 mins before carrageen challenge; type: functional; set-up: scale not given: the % may be the effect or the level left
Procedure, shortened: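 Wistar rats, dosed ip in 1% tween 80 in saline. Carrageenan 1 mg/paw intraplantar in left paw, saline in right, 100 µL each. Left-paw withdrawal latency on 51 ± 0.1 °C plate at 0, 30, 60, 120, 180, 240 min; cut-off 20 s. Hyperalgesia taken as latency at time 0 minus later latency. Mean ± SEM, n=8–10; one-way ANOVA, Dunnett.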

Rattus norvegicus [6] = test: Antiinflammatory activity in Albino rat assessed as inhibition of carrageenan-induced paw edema at 10 umol/kg, ip; type: functional
Procedure, shortened: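 Albino rats of both sexes (150–200 g), dosed as a suspension in 1% tween 80 in saline. 1 h later, 1% carrageenan (0.1 mg/paw) into one hind paw subplantar, saline into the other. Paw volumes by plethysmometer at 3 h; edema is the difference between the paws. Expressed as % inhibition versus vehicle controls.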

Rattus norvegicus [7] = test: Antiinflammatory activity in Albino rat assessed as inhibition of carrageenan-induced paw edema at 100 umol/kg, ip; set-up: scale not given: the % may be the effect or the level left

Q: Which inhibition (Mus musculus [1]) does the source give for `C/C(=N\n1c(C)nc2cc3c(cc2c1=O)OCO3)c1cccs1` here?
A: Active

Q: What about the ED50 (Mus musculus [2]; read-out: ED50) of the same compound?
A: 3.5 mg/kg

Q: And the inhibition (Oryctolagus cuniculus)?
A: inactive

Q: What about the inhibition in vivo at 100 µmol/kg (Mus musculus [3]) of the same compound?
A: 45.3%

Q: And the Activity (Mus musculus [4])?
A: inactive

Q: And the Activity (Rattus norvegicus [5])?
A: 50%

Q: And the inhibition (Rattus norvegicus [6])?
A: inactive

Q: For `Cc1nc2cc3c(cc2c(=O)n1/N=C/c1cccnc1)OCO3`, which inhibition (Oryctolagus cuniculus) is on record?
A: inactive

Q: And the inhibition in vivo at 100 µmol/kg (Mus musculus [3])?
A: 35.2%

Q: For `Cc1nc2cc3c(cc2c(=O)n1/N=C/c1ccncc1)OCO3`, which inhibition (Oryctolagus cuniculus) is on record?
A: inactive

Q: And the inhibition in vivo at 100 µmol/kg (Mus musculus [3])?
A: 38.5%

Q: Which results are given for `Cc1nc2cc3c(cc2c(=O)n1/N=C/c1ccc(C(C)C)cc1)OCO3`?
A: inhibition (Oryctolagus cuniculus): inactive; inhibition in vivo at 100 µmol/kg (Mus musculus [3]): 32.9%

Q: With `Cc1nc2cc3c(cc2c(=O)n1/N=C/c1ccccn1)OCO3` as the compound, how does the inhibition (Oryctolagus cuniculus) read?
A: inactive

Q: What about the inhibition in vivo at 100 µmol/kg (Mus musculus [3]) of the same compound?
A: 18.5%

Q: `COc1ccc2c(c1)c(CC(=O)O)c(C)n2C(=O)c1ccc(Cl)cc1` [INDOMETHACIN] was tested. Which Activity (Rattus norvegicus [7]) did it give?
A: 61%

Q: How did the inhibition (Mus musculus [1]) turn out when `Cc1nc2cc3c(cc2c(=O)n1/N=C/c1ccc(N(C)C)cc1)OCO3` was run?
A: Active

Q: What about the ED50 (Mus musculus [2]) of the same compound?
A: 5.4 µmol/kg

Q: What about the inhibition (Oryctolagus cuniculus) of the same compound?
A: inactive

Q: And the inhibition in vivo at 100 µmol/kg (Mus musculus [3])?
A: 43%

Q: What about the Activity (Mus musculus [4]) of the same compound?
A: inactive

Q: And the Activity (Rattus norvegicus [5])?
A: 50%

Q: What about the inhibition (Rattus norvegicus [6]) of the same compound?
A: inactive

Q: Which results are given for `Cc1c(N(C)CS(=O)(=O)[O-])c(=O)n(-c2ccccc2)n1C.[Na+]` [DIPYRONE SODIUM]?
A: ED50 (Mus musculus [2]): 144 µmol/kg; inhibition in vivo at 100 µmol/kg (Mus musculus [3]): 36%

Q: With `Cc1nc2cc3c(cc2c(=O)n1/N=C/c1ccccc1)OCO3` as the compound, how does the inhibition (Oryctolagus cuniculus) read?
A: inactive

Q: What about the inhibition in vivo at 100 µmol/kg (Mus musculus [3]) of the same compound?
A: 17.6%

Q: With `Cc1nc2cc3c(cc2c(=O)n1/N=C/c1cccs1)OCO3` as the compound, how does the inhibition (Oryctolagus cuniculus) read?
A: inactive

Q: What about the inhibition in vivo at 100 µmol/kg (Mus musculus [3]) of the same compound?
A: 10.7%

Q: What does the source list for `Cc1nc2cc3c(cc2c(=O)n1/N=C/c1ccsc1)OCO3`?
A: inhibition (Oryctolagus cuniculus): inactive; inhibition in vivo at 100 µmol/kg (Mus musculus [3]): 34.7%

Q: Which inhibition (Oryctolagus cuniculus) does the source give for `Cc1nc2cc3c(cc2c(=O)n1/N=C/c1ccco1)OCO3` here?
A: inactive

Q: And the inhibition in vivo at 100 µmol/kg (Mus musculus [3])?
A: 16.9%
